# Active and inactive are the calls of the source. The calls are words filed in the database; no cut-off is given here.
# Legend:
# Influenza A virus [1] = assay: Stabilization of Influenza A virus nucleoprotein assessed as melting temperature at 5 to 15 uM measured for 10 mins
# [2] = Binding affinity to Influenza A virus nucleoprotein by surface plasmon resonance analysis
# MDCK = assay: Inhibition of nucleoprotein/polymerase acidic protein (1 to 27 residues) interaction in Influenza A virus (A/WSN/1933 (H1N1)) infected in MDCK cells by Western blot analysis; type: cell-based
# How it was run: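 MDCK cells were infected with A/WSN/33 at MOI 2 for 18 h and lysed in PBS with protease inhibitors and 0.5% NP40 by freezing; nucleic acids were not digested. Streptavidin beads loaded with 250 µM biotinylated PA(1-27) were incubated with the lysate 18 h at 4 °C, with or without compound. Bound NP was detected by anti-NP monoclonal western blot.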
# Influenza A virus [3] = assay: Antiviral activity against Influenza A virus (A/WSN/1933(H1N1)) infected in MDCK cells at MOI of 10^-3 assessed as decrease in viral load after 48 hrs by crystal violet staining-based plaque assay; type: functional, organism-based
# How it was run: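 Serum-starved MDCK cells, 0.32 x 10^6 per well, were infected with A/WSN/33 at MOI 10^-3 (multi-cycle). Compound (0.1–500 µM) or vehicle was added immediately after adsorption. After 48 h, titres in clarified supernatant were read by plaque assay with crystal violet. Runs were in triplicate, repeated at least twice, and IC50 came from a dose-response fit.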
# Influenza A virus [4] = assay: Antiviral activity against Influenza A virus (A/WSN/1933(H1N1)) infected in MDCK cells at MOI of 2 assessed as decrease in viral load after 18 hrs by immunofluorescence analysis; type: functional, organism-based
# How it was run: (§1)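 MDCK or A549 cells, 0.32 x 10^6 per well, were held 24 h serum-free to 80% confluence and then infected at MOI 2. Compound (0.1–500 µM) or vehicle was added right after virus adsorption. At 18 h, viral NP was read by immunofluorescence and corrected for cell number by DAPI. Runs were in triplicate, repeated at least twice, and IC50 came from a dose-response fit.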
# [5] = Cytotoxicity against MDCK cells assessed as reduction in cell viability after 48 hrs by trypan blue staining based method; parameters: species or system Canis lupus familiaris; details: dog
# How it was run: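 MDCK cells, 3.2 x 10^5 per well, were grown 24 h and then exposed to serial compound dilutions under the same conditions as the MTT test. At 48 h, cells were washed, trypsinised and stained with Trypan blue, and viable and dead cells were counted by phase-contrast microscopy.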
# [6] = Selectivity index, ratio of CC50 for MDCK cells to IC50 for Influenza A virus (A/WSN/1933(H1N1)) infected in MDCK cells at MOI of 10^-3 after 48 hrs; type: toxicity, cell-based; details: dog, read-out: Ratio CC50/IC50
# [7] = Selectivity index, ratio of CC50 for MDCK cells to IC50 for Influenza A virus (A/WSN/1933(H1N1)) infected in MDCK cells at MOI of 2 after 18 hrs; type: toxicity, cell-based; details: dog, read-out: Ratio CC50/IC50
# [8] = Safety index, ratio of compound CC50 to naproxen CC50 for MDCK cells by MTT assay; type: ADME, cell-based, Canis lupus familiaris; details: dog
# Influenza A virus [9] = assay: Antiviral activity against Influenza A virus (A/Udorn/1972 (H3N2)) infected in human A549 cells assessed as decrease in viral load after 18 hrs by immunofluorescence analysis; type: functional, organism-based; details: A549, 18 h; how it was run: as §1
# [10] = Selectivity index, ratio of CC50 for human A549 cells to IC50 for Influenza A virus (A/Udorn/1972 (H3N2)) after 18 hrs; type: toxicity; details: read-out: Ratio CC50/IC50
# Influenza A virus [11] = assay: Antiviral activity against Influenza A virus (A/Udorn/1972 (H3N2)) infected in MDCK cells at MOI of 2 assessed as decrease in viral load after 18 hrs by immunofluorescence analysis; type: functional, organism-based; how it was run: as §1
# [12] = Selectivity index, ratio of CC50 for MDCK cells to IC50 for Influenza A virus (A/Udorn/1972 (H3N2)) infected in MDCK cells at MOI of 2 after 18 hrs; type: toxicity, cell-based; details: dog, read-out: Ratio CC50/IC50
# Influenza A virus [13] = assay: Antiviral activity against pandemic Influenza A virus (A/Netherlands/602/09(H1N1)) infected in MDCK cells at MOI of 10^-3 assessed as decrease in viral load after 18 hrs by immunofluorescence analysis; type: functional, organism-based
# [14] = Selectivity index, ratio of CC50 for MDCK cells to IC50 for pandemic Influenza A virus (A/Netherlands/602/09(H1N1)) infected in MDCK cells at MOI of 10^-3 after 18 hrs; type: toxicity, cell-based; details: dog, read-out: Ratio CC50/IC50
# A549 = assay: Downregulation of COX2 level in human A549 cells infected with Influenza A virus at MOI of 2 at 100 uM after 18 hrs in presence of gamma-ATP by immunofluorescence analysis; type: cell-based; details: a549, 18 h
# How it was run: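 A549 cells were pretreated with compound for 30 min, then either infected with IAV at MOI 2 for 18 h or activated with 100 µM γ-ATP for 1 h with or without compound. Cells were fixed in 3% PFA and permeabilised with 0.1% triton. COX2 was immunostained overnight with a primary antibody and detected with an Alexa 647 secondary.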
# Influenza A virus [15] = assay: Inhibition of Influenza A virus nucleoprotein/polymerase acidic protein (1 to 27 residues) complex formation at 100 nM by surface plasmon resonance analysis
# How it was run: (§2)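 Biotinylated PA(1-27) was captured on the chip at about 1500 RU, with a scrambled peptide on the same chip at similar RU. NP (12–2500 nM), alone or as NP-DNA complex, was injected with or without compound up to 50 µM. Running buffer was 20 mM Tris-HCl pH 7.4, 300 mM NaCl, 0.005% P20, at 25 °C and 30 µl/min. Regeneration used guanidinium chloride then 10 mM NaOH.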
# [16] = Cytotoxicity against human A549 cells assessed as reduction in cell viability after 48 hrs by MTT assay; type: cell-based
# How it was run: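 Cells were seeded at 3.2 x 10^5 per well and kept 1 day at 37 °C in MEM without serum. Serial compound dilutions were added and cells incubated a further 48 h. The MTT read-out was absorbance at 550 nm minus 650 nm, and CC50 was taken from a dose-response fit.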
# Influenza A virus [17] = assay: Antiviral activity against Influenza A virus (A/Puerto Rico/8/1934(H1N1)) infected in C57BL/6J mouse assessed as recovery of weight loss at 1 mg/mouse/day, ip qd treated up to day 2 starting at 5 to 10 mins post infection measured up to day 12 relative to control; type: functional
# How it was run: (§3)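 Intranasal A/PR/8/34 challenge at 500 PFU in female C57BL/6J mice, 5–6 weeks old, under ketamine/xylazine. Dosing was i.p. once daily on days 0, 1 and 2, starting 5–10 min post-inoculation; 1 mg/mouse is 50 mg/kg and 8 mg/mouse is 400 mg/kg. There were 10 mice per group, with saline vehicle. Survival and body weight were scored daily, with 20% weight loss as the mortality endpoint.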
# Influenza A virus [18] = assay: Antiviral activity against Influenza A virus (A/Puerto Rico/8/1934(H1N1)) infected in C57BL/6J mouse assessed as decrease in viral load in bronchoalveolar lavage at 1 mg/mouse/day, ip qd treated up to day 2 starting at 5 to 10 mins post infection relative to control; type: functional
# How it was run: (§4)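 Female C57BL/6J mice, 5–6 weeks old, were anaesthetised with ketamine/xylazine (43/5 mg/kg) and inoculated intranasally with A/PR/8/34 at 500 PFU. Treatment was i.p. once daily on days 0, 1 and 2, starting 5–10 min after inoculation; 1 mg/mouse is 50 mg/kg and 8 mg/mouse is 400 mg/kg. BAL infectious titre was measured by plaque assay against saline-treated mice.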
# [19] = Cytotoxicity against MDCK cells assessed as reduction in cell viability after 24 to 72 hrs by MTT assay; details: dog
# Influenza A virus [20] = details: 50 uM
# Influenza A virus [21] = assay: microbe, parasite or virus in culture; details: MDCK, 18 h
# [22] = molecular target: PA/PB1 (Influenza A virus (A/Puerto Rico/8/1934(H1N1)), UniProt P03431+P03433); assay: Binding affinity to biotin labelled Influenza A virus polymerase acidic protein (1 to 27 residues) by surface plasmon resonance analysis; type: protein assay; how it was run: as §2
# [23] = (§5) Inhibition of Influenza A virus nucleoprotein/polymerase acidic protein (1 to 27 residues) complex formation in presence of DNA by surface plasmon resonance analysis; how it was run: as §2
# Influenza A virus [24] = assay: as §5; how it was run: as §2
# Influenza A virus [25] = assay: Potency index, ratio of naproxen IC50 to compound IC50 for Influenza A virus (A/WSN/1933(H1N1)) infected in MDCK cells at MOI of 2 after 18 hrs by immunofluorescence analysis; type: functional
# Influenza A virus [26] = assay: Antiviral activity against Influenza A virus (A/Udorn/1972 (H3N2)) infected in MDCK cells at MOI of 10^-3 assessed as decrease in viral load after 18 hrs by crystal violet staining-based plaque assay; type: functional, organism-based
# Influenza A virus [27] = assay: Antiviral activity against Influenza A virus (A/Udorn/1972 (H3N2)) infected in MDCK cells at MOI of 0.2 assessed as decrease in viral load after 18 hrs by immunofluorescence analysis; type: functional, organism-based
# Influenza A virus [28] = assay: Antiviral activity against Influenza A virus (A/Puerto Rico/8/1934(H1N1)) infected in ip dosed C57BL/6J mouse assessed as increase in mouse survival administered once daily treated up to day 2 starting at 5 to 10 mins post infection; type: functional, organism-based; how it was run: as §3
# Influenza A virus [29] = assay: Antiviral activity against Influenza A virus (A/Puerto Rico/8/1934(H1N1)) infected in C57BL/6J mouse assessed as survival at 1 to 8 mg/mouse/day, ip qd treated up to day 2 starting at 5 to 10 mins post infection measured at day 12 relative to control; type: functional; how it was run: as §3
# Influenza A virus [30] = assay: Antiviral activity against Influenza A virus (A/Puerto Rico/8/1934(H1N1)) infected in C57BL/6J mouse assessed as increase in mouse survival at 8 mg/mouse/day, ip qd treated up to day 2 starting at 5 to 10 mins post infection measured at day 12; type: functional, organism-based; how it was run: as §3
# Influenza A virus [31] = assay: Antiviral activity against Influenza A virus (A/Puerto Rico/8/1934(H1N1)) infected in C57BL/6J mouse assessed as recovery of weight loss at 8 mg/mouse/day, ip qd treated up to day 2 starting at 5 to 10 mins post infection measured up to day 12 relative to control; type: functional; how it was run: as §3
# Influenza A virus [32] = assay: Antiviral activity against Influenza A virus (A/Puerto Rico/8/1934(H1N1)) infected in C57BL/6J mouse assessed as recovery of weight loss at 8 mg/mouse/day, ip qd […] starting at 5 to 10 mins post infection measured up to day 12; type: functional, organism-based
# Influenza A virus [33] = assay: Antiviral activity against Influenza A virus (A/Puerto Rico/8/1934(H1N1)) infected in C57BL/6J mouse assessed as decrease in viral load in bronchoalveolar lavage at 8 mg/mouse/day, ip qd treated up to day 2 starting at 5 to 10 mins post infection relative to control; type: functional; how it was run: as §4
Structure (SMILES),Tm (Influenza A virus [1]) [°C],Ki [2] [µM],inhibition (active/not active) (MDCK),IC50 (Influenza A virus [3]) [µM],IC50 (Influenza A virus [4]) [µM],CC50 at 48 h [5] [µM],selectivity ratio at 48 h [6],selectivity ratio at 18 h [7],selectivity ratio [8],IC50 (Influenza A virus [9]) [µM],selectivity ratio at 18 h [10],IC50 (Influenza A virus [11]) [µM],selectivity ratio at 18 h [12],IC50 (Influenza A virus [13]) [µM],selectivity ratio at 18 h [14],Activity (A549),inhibition (Influenza A virus [15]),Activity (Influenza A virus [17]),fold change (FC) (Influenza A virus [18]),further results
COc1ccc2cc(-c3c(C(=O)[O-])ccc(Oc4ccc(N)cc4)c3C(=O)[O-])ccc2c1.[Na+].[Na+],48,0.03,Active,1.3,13,≥ 10000,9230,923,10,17,706,13,923,0.7,17100,Non-Toxic,,,,
COc1ccc2cc([C@H](C)C(=O)O)ccc2c1 [NAPROXEN],41,0.25,inactive,16,100,1000,87,14,,112,12.5,,12,,,,inactive,85%,2,CC50 at 48 h [16]: 1400 µM; CC50 [19]: 1400 µM; inhibition (Influenza A virus [20]): inactive; IC50 (Influenza A virus [21]): 120 µM
COc1ccc2cc(-c3c(C(=O)[O-])cccc3C(=O)[O-])ccc2c1.[Na+].[Na+],46,0.097,Active,2.9,19,,4480 to 5200,684,10,25,520,20,650,1.8,7220,Non-Toxic,Active,>=95%,6,Ki [22]: 30 µM; IC50 [23]: 0.03 µM; inhibition (Influenza A virus [24]): Dose-dependent effect; Ratio IC50 (Influenza A virus [25]): 5; IC50 (Influenza A virus [26]): 2 µM; IC50 (Influenza A virus [27]): 7 µM; Activity (Influenza A virus [28]): Dose-dependent effect; Survival (Influenza A virus [29]): 70%; Activity (Influenza A virus [30]): Active; Activity (Influenza A virus [31]): 5%; Activity (Influenza A virus [32]): Active; fold change (FC) (Influenza A virus [33]): 120

# From ChEMBL document CHEMBL4196106, “From Naproxen Repurposing to Naproxen Analogues and Their Antiviral Activity against Influenza A Virus” (J Med Chem, 2018)
